The results in this text go back to ChEMBL document CHEMBL5385966, “Synthesis and biological evaluation of new naphthalimide-thiourea derivatives as potent antimicrobial agents active against multidrug-resistant Staphylococcus aureus and Mycobacterium tuberculosis” (RSC Med Chem, 2024).

Values after ≈ are worked out from the molar mass of the structure shown. Active and inactive are the calls of the source. Some results are limits rather than exact numbers.

One assay relates to Staphylococcus aureus. In words: Antibacterial activity against Staphylococcus aureus ATCC 29213 assessed as bacterial growth inhibition incubated for 16 to 18 hrs by CLSI based antibiotic susceptibility testing method. In kind it is functional. As to conditions: time 16-18 hrs. An outline of the steps: (§1)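 Broth microdilution in cation-adjusted Mueller-Hinton broth. Compounds were tested at […], with levofloxacin as reference and medium-only controls. Plates were incubated at 37 °C for 16-18 h. MIC was the lowest concentration with no visible growth; three independent determinations, each in duplicate.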

Another assay concerns Escherichia coli. Description: Antibacterial activity against Escherichia coli ATCC 25922 assessed as bacterial growth inhibition incubated for 16 to 18 hrs by CLSI based antibiotic susceptibility testing method. The format is functional, organism-based. To be noted: time 16-18 hrs. An outline of the steps: as §1
A further assay concerns Mycobacteroides chelonae. Description: Antimycobacterial activity against Mycobacteroides chelonae ATCC 35752 assessed as bacterial growth inhibition incubated for 72 hrs by resazurin dye based broth microdilution method. The format is functional, organism-based. In outline:
(§2)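 Broth microdilution in Middlebrook 7H9 with 10% ADC-Tween-80 (0.2% glycerol, 0.05% Tween-80), inoculum ~10⁶ cfu/mL. Compounds came from 10 mg/mL DMSO stocks and were tested as two-fold serial dilutions at 37 °C, 7 days for M. tuberculosis H37Rv and 72 h for NTM. Growth was read visually with PrestoBlue resazurin dye; MIC was the lowest concentration preventing growth. Triplicate determinations, each in duplicate.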

Assay [1] deals with Mycobacterium tuberculosis. Description: Antimycobacterial activity against Mycobacterium tuberculosis H37Rv ATCC 27294 assessed as bacterial growth inhibition incubated for 7 days by resazurin dye based broth microdilution method. In kind it is functional. As to conditions: H37Rv ATCC 27294, 168 h, time 7 day. An outline of the steps: as §2
(The colour change of resazurin is a common sign of viable cells or microbes.)

In assay [2] the test system is Mycobacteroides abscessus. Description: Antimycobacterial activity against Mycobacterium abscessus ATCC 19977 assessed as bacterial growth inhibition incubated for 72 hrs by resazurin dye based broth microdilution method. In kind it is functional, organism-based. An outline of the steps: as §2
For the next assay, the system named is Pseudomonas aeruginosa. Description: Antibacterial activity against Pseudomonas aeruginosa ATCC 27853 assessed as bacterial growth inhibition incubated for 16 to 18 hrs by CLSI based antibiotic susceptibility testing method. In kind it is functional, organism-based. As to conditions: time 16-18 hrs. In outline:
as §1

Assay [3] deals with Mycolicibacterium fortuitum. In words: Antimycobacterial activity against Mycobacterium fortuitum ATCC 6841 assessed as bacterial growth inhibition incubated for 72 hrs by resazurin dye based broth microdilution method. The format is functional, organism-based. An outline of the steps: as §2
The test system of a further assay is Acinetobacter baumannii. In words: Antibacterial activity against Acinetobacter baumannii BAA 1605 assessed as bacterial growth inhibition incubated for 16 to 18 hrs by CLSI based antibiotic susceptibility testing method. The format is functional, organism-based. To be noted: time 16-18 hrs. An outline of the steps:
as §1

In the next assay the test system is Klebsiella pneumoniae. In words: Antibacterial activity against Klebsiella pneumoniae BAA 1705 assessed as bacterial growth inhibition incubated for 16 to 18 hrs by CLSI based antibiotic susceptibility testing method. In kind it is functional, organism-based. As to conditions: time 16-18 hrs. An outline of the steps:
as §1

As a reminder, the MIC is the smallest concentration in the dilution series that meets the test's criterion for growth inhibition. As to `COc1ccc(NC(=S)N2CCN(C(=O)CCN3C(=O)c4cccc5cccc(c45)C3=O)CC2)cc1`, the minimal inhibitory concentration (MIC) in the assay on Staphylococcus aureus is > 64 µg/mL; in [1], 8 µg/mL (≈ 15.9 µM). Moreover, the “growth inhibition (GI)” value (with Escherichia coli; in the assay on Mycobacteroides chelonae; in [2]; with Pseudomonas aeruginosa; in assay [3]; in the assay on Acinetobacter baumannii) was “inactive” throughout. For the same compound, the “growth inhibition (GI)” value with Klebsiella pneumoniae was “inactive”.

In the case of `O=C(CN1C(=O)c2cccc3cccc(c23)C1=O)N1CCN(C(=S)Nc2cccc(Cl)c2)CC1`, the MIC is > 64 µg/mL in the assay with Staphylococcus aureus and 32 µg/mL (≈ 64.9 µM) in assay [1]. In addition, the “growth inhibition (GI)” value (in the assay on Escherichia coli; with Mycobacteroides chelonae; in assay [2]; in the assay with Pseudomonas aeruginosa; in [3]; in the assay with Acinetobacter baumannii) was “inactive” each time. In addition, the “growth inhibition (GI)” value in the assay on Klebsiella pneumoniae is “inactive”.

In the case of `CCN=C(S)N1CCN(CCN2C(=O)c3cccc4cccc(c34)C2=O)CC1`, the MIC in the assay with Staphylococcus aureus was > 64 µg/mL; in assay [1], 64 µg/mL (≈ 161 µM). In addition, the “growth inhibition (GI)” value (in the assay on Escherichia coli; in the assay with Mycobacteroides chelonae; in assay [2]; in the assay on Pseudomonas aeruginosa; in [3]; with Acinetobacter baumannii) was “inactive” in each case. In the assay on Klebsiella pneumoniae, the “growth inhibition (GI)” value was “inactive”.

With `O=C1c2cccc3cccc(c23)C(=O)N1CCN1CCN(C(=S)Nc2cccnc2)CC1`, the minimum inhibitory concentration (MIC) (in the assay on Staphylococcus aureus; in assay [1]) was > 64 µg/mL throughout. Further, the “growth inhibition (GI)” value (in the assay with Escherichia coli; in the assay with Mycobacteroides chelonae; in assay [2]; in the assay with Pseudomonas aeruginosa; in [3]; with Acinetobacter baumannii) was “inactive” in each case. The “growth inhibition (GI)” value in the assay with Klebsiella pneumoniae was “inactive”.

Take `Cc1ccc(NC(=S)N2CCN(C(=O)CN3C(=O)c4cccc5cccc(c45)C3=O)CC2)cc1`: the MIC in the assay with Staphylococcus aureus is > 64 µg/mL; in assay [1] it was 64 µg/mL (≈ 135 µM). Besides, the “growth inhibition (GI)” value (in the assay on Escherichia coli; in the assay on Mycobacteroides chelonae; in assay [2]; with Pseudomonas aeruginosa; in [3]; in the assay with Acinetobacter baumannii) was “inactive” each time. Moreover, the “growth inhibition (GI)” value in the assay on Klebsiella pneumoniae is “inactive”.

`O=C1c2cccc3cccc(c23)C(=O)N1CCN1CCN(C(=S)NC2CC2)CC1`: the MIC (in the assay with Staphylococcus aureus; in assay [1]) was > 64 µg/mL throughout. Besides, the “growth inhibition (GI)” value (in the assay on Escherichia coli; with Mycobacteroides chelonae; in assay [2]; with Pseudomonas aeruginosa; in [3]; in the assay with Acinetobacter baumannii) was “inactive” throughout. Besides, the “growth inhibition (GI)” value in the assay with Klebsiella pneumoniae is “inactive”.

Turning to `O=C1c2cccc3cccc(c23)C(=O)N1CCN1CCN(C(=S)Nc2ccc(Cl)c(Cl)c2)CC1`, the minimum inhibitory concentration (MIC) (in the assay with Staphylococcus aureus; in assay [1]) was > 64 µg/mL in each case. The “growth inhibition (GI)” value (in the assay on Escherichia coli; in the assay on Mycobacteroides chelonae; in [2]; in the assay with Pseudomonas aeruginosa; in assay [3]; with Acinetobacter baumannii) was “inactive” in each case. Moreover, in the assay on Klebsiella pneumoniae, the “growth inhibition (GI)” value was “inactive”.
